From ChEMBL document CHEMBL4190227, “Syntheses, toxicities and anti-inflammation of H2S-donors based on non-steroidal anti-inflammatory drugs” (Eur J Med Chem, 2017)
Activity calls are given as the source filed them. The rule behind the calls is not given here.

What was measured:
RAW264.7 [1] = test: Antiinflammatory activity in mouse RAW264.7 cells assessed as increase in LPS-induced HO-1 expression at 100 uM incubated for 24 hrs post LPS induction by ELISA relative to contol; format: functional
Method in brief: (§1)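 LPS (1 μg/mL) for 4 h, then compound at 10, 50, 100 μM for 24 h; cells lysed in RIPA, spun 12,000×g 10 min, protein normalised by BCA to 0.1 mg/mL; target (TNF-α, HO-1, IL-10 or COX-2) quantified by sandwich ELISA kit with mouse-specific polyclonal antibodies; four independent experiments.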

Danio rerio [2] = species on record: Danio rerio; test: Toxicity in AB zebrafish embryo assessed as effect on hatching rate of embryos at 0.5 to 1 uM measured at 48 hrs post fertilization by dissecting light microscopic analysis; format: organism-based; settings: in vivo
Method in brief: (§2)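 AB embryos exposed from 4 to 72 hpf to compound (0.5–20 μM) or DMF vehicle (1:1000), one embryo per well; hatch rate scored at 48 hpf; n=100 per group in three replicates; three independent experiments, mean ± SD.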

Danio rerio [3] = species on record: Danio rerio; test: Toxicity in AB zebrafish embryo assessed as reduction in embryonic spontaneous movement frequency per minute at 0.5 uM measured at 24 hrs post fertilization by stereoscopic dissecting light microscopic analysis; format: organism-based; settings: in vivo
Method in brief: (§3)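 AB embryos exposed from 4 to 24 hpf to compound (0.5–20 μM) or DMF vehicle (1:1000); ten embryos per group chosen randomly; spontaneous movement recorded under stereoscopic dissecting microscope, frequency per min counted at 24 hpf; three independent experiments, mean ± SD.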

RAW264.7 [4] = test: Antiinflammatory activity in mouse RAW264.7 cells assessed as increase in IL10 levels at 10 to 100 uM measured after 24 hrs in absence of LPS by ELISA; format: functional, cell-based
Method in brief: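 Macrophages exposed 24 h to 10, 50, 100 μM without LPS; lysates (RIPA, 12,000×g spin) normalised by BCA to 0.1 mg/mL protein; IL-10 measured by mouse-specific sandwich ELISA kit; four independent experiments, mean ± SD.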

Danio rerio [5] = species on record: Danio rerio; test: Toxicity in AB zebrafish embryo assessed as reduction in number of embryos alive at 120 hrs post fertilization by dissecting light microscopic analysis; format: organism-based; settings: in vivo
Method in brief: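 Wild-type AB embryos, 100 per group split into three replicates, one per well in 200 μL test solution, plates sealed; DMF vehicle control (1:1000); mortality recorded at 24–168 hpf intervals; three independent experiments, mean ± SD.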

Danio rerio [6] = species on record: Danio rerio; test: Effect on locomotor activity in wild type AB zebrafish larvae assessed as decrease in total swimming distance at 10 uM measured for 5 mins at 144 hrs post fertilization by visible light test; format: ADME, organism-based; settings: in vivo
Danio rerio [7] = species on record: Danio rerio; test: Effect on locomotor activity in wild type AB zebrafish larvae assessed as decrease in total swimming distance at 0.5 to 1 uM measured for 5 mins at 144 hrs post fertilization by visible light test; format: ADME, organism-based; settings: in vivo
RAW264.7 [8] = test: Antiinflammatory activity in mouse RAW264.7 cells assessed as increase in LPS-induced IL10 levels at 10 to 100 uM incubated for 24 hrs post LPS induction by ELISA; format: functional, cell-based; method in brief: as §1
RAW264.7 [9] = test: Antiinflammatory activity in mouse RAW264.7 cells assessed as reduction in LPS-induced TNFalpha levels incubated for 24 hrs post LPS induction by ELISA; format: functional, cell-based; method in brief: as §1
RAW264.7 [10] = test: Antiinflammatory activity in mouse RAW264.7 cells assessed as increase in LPS-induced HO-1 expression incubated for 24 hrs post LPS induction by ELISA; format: functional, cell-based; method in brief: as §1
Danio rerio [11] = species on record: Danio rerio; test: Toxicity in AB zebrafish embryo assessed as reduction in embryonic spontaneous movement frequency per minute measured at 24 hrs post fertilization by stereoscopic dissecting light microscopic analysis; format: organism-based; settings: in vivo; method in brief: as §3
Danio rerio [12] = species on record: Danio rerio; test: Toxicity in AB zebrafish embryo assessed as reduction in hatching rate of embryos at 5 to 20 uM measured at 48 hrs post fertilization by dissecting light microscopic analysis; format: organism-based; settings: in vivo; method in brief: as §2
L02 = test: Cytotoxicity against human LO2 cells assessed as reduction in cell survival after 24 hrs by MTT assay; format: cell-based; settings: L02, 24 h
HepG2 = test: Cytotoxicity against human HepG2 cells assessed as reduction in cell survival after 24 hrs by MTT assay; format: cell-based; settings: HepG2, 24 h
RAW264.7 [13] = test: Inhibition of LPS-induced COX2 expression in mouse RAW264.7 cells at 10 to 100 uM incubated for 24 hrs post LPS induction by ELISA; format: functional, cell-based; method in brief: as §1
Danio rerio [14] = species on record: Danio rerio; test: Toxicity in AB zebrafish embryo assessed as reduction in hatching rate of embryos measured at 48 hrs post fertilization by dissecting light microscopic analysis; format: organism-based; settings: in vivo; method in brief: as §2

| Compound | fold change (FC) (RAW264.7 [1]) | Activity (Danio rerio [2]) | Activity (Danio rerio [3]) | Activity (RAW264.7 [4]) | Activity (Danio rerio [5]) | Activity (Danio rerio [6]) | Activity (Danio rerio [7]) | Activity (RAW264.7 [8]) | Activity (RAW264.7 [9]) | Activity (RAW264.7 [10]) | Activity (Danio rerio [11]) | Activity (Danio rerio [12]) | IC50 (L02) [µM] | IC50 (HepG2) [µM] | inhibition (RAW264.7 [13]) | Activity (Danio rerio [14]) |
| --- | --- | --- | --- | --- | --- | --- | --- | --- | --- | --- | --- | --- | --- | --- | --- | --- |
| CC(C)Cc1ccc(C(C)C(=O)Oc2ccc(C(N)=S)cc2)cc1 (configuration not stated) | >3 | Non-Toxic | Non-Toxic | Active | Dose-dependent effect | Toxic | Non-Toxic | Active | Dose-dependent effect | Dose-dependent effect | Dose-dependent effect | Toxic | 221 | 89.3 | Active | Dose-dependent effect |
| CC(=O)Nc1ccc(OC(=O)CCCCC2CCSS2)cc1 (configuration not stated) | <=2 | Non-Toxic | Non-Toxic | Active | Dose-dependent effect | Toxic | Non-Toxic | Active | Dose-dependent effect | Dose-dependent effect | Dose-dependent effect | Toxic | 1790 | 966 | Active | Dose-dependent effect |
